From PubChem BioAssay
Sampled rows, rich in hits. Any-hit rate of the full collection: about 2.6%.
HIV Env fusion = HIV envelope-mediated fusion inhibition | HeLa-JRFL Env/CEM21 cell fusion, luciferase | inhibition, % at 12.3 µM | actives 1.1% (n = 360,000);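 active = mean replicate inhibition score of at least 50 and every replicate individually at or above 50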;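 note: 0% = plate neutral controls and 100% = maraviroc near 300 nM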
miR122 inh = inhibitors of miR-122 in Huh7 cells. Huh7 miR-122 Renilla luciferase sensor, 48 h; neutral wells = 0, positive control = 100. activation (reporter increase), % at 12.5 µM. actives 0.3% (n = 340,000). AID 602342;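 active = mean replicate activation score at least 90 and every replicate individually at or above 90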;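 note: higher luciferase means less miR-122 activity so hits act as miR-122 inhibitors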
Ecoli rRNA inh = inhibitors of bacterial rRNA selective over humanized ribosomes; GFP signal change (wild-type ribosome), % (test concentration not listed); E. coli WT GFP vs humanized-ribosome RFP mutants, fluorescence, 24 h; stronger effect = lower value; DMSO median 0, no signal -100; actives 1.6% (n = 350,000);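 active = significant combined selectivity score with lowered wild-type GFP, culture density cut under 30%, mutant RFP and density less affected; inactive = any of these conditions unmet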
FN deposition inh = fibronectin deposition inhibition. AH1F fibroblasts, Alexa488-fibronectin deposition fluorescence, overnight. inhibition, % at 12.6 µM. actives 0.086% (n = 350,000);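 active = mean inhibition across replicates of 30% or more, regardless of how many single replicates reach that level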;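 note: positive control wells lacked labelled fibronectin entirely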
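Schedule: 1 h cell adhesion before compound, then overnight fibronectin incubation; test system: AH1F fibroblast monolayer depositing Alexa488-labelled fibronectin into matrix; quantity: 10000 AH1F cells per well; probe or stimulus: fluorescent fibronectin at 24 nM final; signal: fluorescence, ex 485 nm, em 525 nm; evaluation: percent inhibition as loss of matrix-bound fibronectin fluorescence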
S100A4 inh HTS = inhibitors of human S100A4 binding to myosin IIA peptide; P26447; S100A4/TAMRA-MyoIIA peptide fluorescence polarization; inhibition, % at 10.7 µM; actives 0.14% (n = 360,000); AID 652163;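 active = mean inhibition of at least 70% across replicates, with every replicate also reaching that level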
Target sequence (P26447 whole entry, looked up): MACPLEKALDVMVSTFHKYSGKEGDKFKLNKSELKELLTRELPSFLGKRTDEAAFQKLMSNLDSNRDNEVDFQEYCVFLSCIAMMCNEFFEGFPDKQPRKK
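Material: human S100A4 monomer with TAMRA-labelled myosin IIA peptide; buffer or medium: HEPES pH 7.2 with CaCl2, KCl, NaCl, DTT, Triton; compound dosing: one concentration per compound; schedule: 5 min incubation before reading; benchmarks: neutral control DMSO, positive control TFP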
Vif inh = blocks HIV Vif function; AID 602346; inhibition, % at 7.49 µM; HEK293T cells, Vif self-association by quenched fluorescence, imaging, 24 h; actives 0.35% (n = 340,000); in the data active = inhibition above about 50%, passing the limit was not always enough
* = called active by the depositor; · = not tested or not shown; [ ] = another dose, or the depositor's remark.

SMILES	HIV Env fusion	miR122 inh	Ecoli rRNA inh	FN deposition inh	S100A4 inh HTS	Vif inh
COc1ccccc1N1CCN(Cc2ccccc2Cl)CC1	-35	-2	·	-23	·	1
COc1ccc(CNCCc2c[nH]c3ccccc23)c(OC)c1C	71*	-4	-10	4	3	-6
C[C@]12CCC3C(CC[C@H]4C[C@@H](O)CC[C@]34C)C1C[C@@H](O)C2=O (some centres undefined)	-23	-6	-23*	1	-6	1
O=C(Cc1cccnc1)N1CCCCN2[C@H](CO)[C@@H](c3ccc(C#CC4(O)CCCC4)cc3)[C@@H]2C1	·	0[16.7 µM]	1	·	6	·
COC(=O)[C@H]1[C@H](CO)[C@H]2Cn3c(ccc(C4=CCCCC4)c3=O)[C@@H]1N2Cc1cccnc1	·	-1[16.7 µM]	1	·	5	·
Cc1nn(Cc2ccccc2)c(C)c1C(=O)OCC(=O)Nc1cccc(S(N)(=O)=O)c1	-4	·	-22*	-2	-4	5
CCC(C)C1NC(=O)C(NC(=O)C(CC(C)C)N(C)C(=O)C2CCCN2C(=O)C(C)O)C(C)OC(=O)C(Cc2ccc(OC)cc2)N(C)C(=O)C2CCCN2C(=O)C(CC(C)C)NC(=O)[C@H](C)C(=O)[C@H](C(C)C)OC(=O)CC1O (some centres undefined)	83*	-14	4	23	0	14
O=C1NC(=O)N(c2ccccc2F)C(=O)/C1=C/c1ccc(Sc2nc3ccccc3[nH]2)o1	11	1	11	-6	171*	3
Fc1ccc(CNCCc2c[nH]c3ccccc23)cc1	-14	15	3	8	-7	-1
CCC(=NCCOc1ccc(Cl)cc1)c1c(O)n(C)c(=O)n(C)c1=O	50*	-4	·	1	·	-34
CCOc1c(Cl)cc(CNCCc2c[nH]c3ccccc23)cc1OC	64*	-1	-7	-5	-6	-5
COc1cc(C)c(CNCCc2c[nH]c3ccccc23)cc1C	81*	-18	-5	-10	-2	-6
C[C@]12CCC3[C@@H](CC[C@H]4C[C@@H](O)CC[C@]34C)C1CCC2=O (some centres undefined)	8	-5	-19	2	-2	-14
O=C(Cc1cccnc1)N1CCCCN2[C@@H](CO)[C@@H](c3ccc(C#CC4(O)CCCC4)cc3)[C@@H]2C1	·	10[16.7 µM]	6	·	98*	·
CC=Cc1ccc2n(c1=O)C[C@@H]1[C@@H](CO)[C@H](C(=O)N(C)C)[C@H]2N1C (mixture of isomers)	·	·	-1	·	25	·
CCC(=NCc1ccc2c(c1)OCO2)c1c(O)n(C)c(=O)n(C)c1=O	77*	-12	·	-1	·	-18
C=C1C(=O)O[C@@H]2C[C@@H](C)[C@@H]3C=CC(=O)[C@@]3(C)[C@@H](O)[C@H]12	·	-18	-8	50*	2	54*
Cc1nn(Cc2ccccc2)c(C)c1C(=O)OCC(=O)Nc1cc(S(C)(=O)=O)ccc1Cl	7	·	-17	·	-1	-1
COc1ccccc1N1CCN(Cc2ccc(Br)cc2)CC1	-9	-1	-28*	0	4	3
CCOc1cc(CNCCc2c[nH]c3ccccc23)cc(Cl)c1OCC	68*	·	-31	2	2	-7
COc1cccc(CNCCc2c[nH]c3ccccc23)c1	25	0	7	1	-3	3
COC(=O)C1C(O)C(C)C(O)C(C)/C=C\C=C(/C)C(=O)Nc2c(C)c(OC(C)=O)c3c(c2O)C(=O)C(C)=C2OCOC(=C23)/C(C)=C/C(C)(O)C(O)C(C)C1O (centres undefined)	-6	·	-17*	2	-7	-1
CCC(=NCCc1c[nH]c2ccccc12)c1c(O)n(C)c(=O)n(C)c1=O	81*	-7	·	13	·	-7
O=P(Nc1ccccc1)(Nc1ccccc1)Oc1ccc(Cl)cc1	·	322*	-58	·	-3	0
N#Cc1cccc(-c2ccc([C@H]3[C@@H](CO)N4CCCCN(C(=O)Cc5cccnc5)C[C@H]34)cc2)c1	·	-7[16.7 µM]	-4	·	2	·
